Measurements reported in ChEMBL document CHEMBL1140750, “Dynamic combinatorial mass spectrometry leads to metallo-beta-lactamase inhibitors” (J Med Chem, 2008).

Assay: Inhibition of Bacillus cereus metallo-beta-lactamase BcII by dynamic combinatorial mass spectrometry
Method in brief: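 BcII enzyme was preincubated with inhibitor at room temperature in 20 mM HEPES pH 7.0 with 20 µg/mL BSA; inhibitors came from 10 mM DMSO stocks. Imipenem substrate was then added at 20–200 µM, with at least two inhibitor concentrations plus a no-inhibitor control. Hydrolysis was followed by absorbance at 300 or 482 nm at 30 °C. Ki was derived from initial rates by Hanes linearization.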
In the case of `O=C(CCc1ccccc1)NC(CS)C(=O)O` (single isomer, unassigned; 9e), the Ki is reported as 44 µM. Work on `O=C(Cc1ccccc1)NC(CS)C(=O)O` (single isomer, unassigned; 9d) yielded a Ki of 53 µM. `O=C(O)C(S)C(S)C(=O)O` (stereo not given) gave a Ki of 125 µM. `O=C(CCc1ccccc1)NC(CS)C(=O)O` (single isomer, unassigned; 9f) showed a Ki of 73 µM. For `CC(C)(C)c1ccc(C(=O)N[C@H](CS)C(=O)O)cc1`, the Ki was 8.4 µM. Compound `CC(=O)Nc1ccc(C(=O)N[C@H](CS)C(=O)O)cc1` has a Ki of 13.5 µM. For `O=C(NC(CS)C(=O)O)c1ccccc1` (single isomer, unassigned; 9a), the Ki was 28 µM. Compound `O=C(Cc1ccccc1)NC(CS)C(=O)O` (single isomer, unassigned; 9c) has a Ki of 154 µM. Work on `O=C(NC(CS)C(=O)O)c1ccccc1` (single isomer, unassigned; 9b) yielded a Ki of 0.74 µM.

Assay: Inhibition of metallo-beta-lactamase IMP1
Work on `O=C(O)CCS` [MERCAPTOPROPIONIC ACID] yielded an IC50 of 170 µM.
